STAT3 blocker: STAT3 signaling inhibition; U3A cells, IL-6 STAT3-luciferase reporter, luminescence; host cell line lacks STAT1; inhibition, % at 5.5 µM; actives 0.89% (n = 190,000);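 active means inhibition above the mean inhibition across all screened compounds plus 3 SD, cut at about 44% in these data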
STAT1 inh: reduces IFN-gamma driven STAT1 reporter signal; NIH 3T3 STAT1-luciferase reporter, luminescence; inhibition, % at 5.5 µM; actives 0.35% (n = 200,000); AID 920;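 active means inhibition above a set limit, the mean inhibition across all tested compounds plus 3 SD, cut at about 34% in these data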
NF-kB neuron act: raises NF-kB expression in human neuronal cells; NF-kB reporter expression; active compounds read high; fold change at 12.5 µM; actives 1.6% (n = 190,000); in the data active means fold change above about 3.3
STAT1 act: activators of IFN-gamma induced STAT1 signaling; actives 2.6% (n = 200,000); activation (% of control), % at 5.5 µM; NIH 3T3 STAT1-luciferase reporter, luminescence; 100% = IFN-gamma alone, no compound;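 active means activation above the screen-wide mean activation plus 3 SD, cut at about 130% in these data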
APP 5'UTR act: activates APP 5'UTR luciferase reporter | activation, % at 2 µM | AID 1276 | actives 1% (n = 190,000) | SH-SY5Y APP 5'UTR luciferase reporter, luminescence; zero percent = DMSO vehicle wells;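 active means activation above a set limit, based on mean plus 3 SD of controls, cut at about 140% in these data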
STAT3 act: increases IL-6 driven STAT3 reporter signal. activation (% of control), % at 5.6 µM. U3A cells, IL-6 STAT3-luciferase reporter, luminescence; 100% = signal with IL-6 EC80 alone. actives 0.91% (n = 190,000). AID 871;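 active means activation above the screen-wide mean of compound activation plus 3 SD, cut at about 130% in these data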
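Material: human U3A cells carrying STAT3-luciferase construct. Measured by: reporter luminescence signal. Timing: compound 1 h, then IL-6 6 h at 37 °C.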
Numbers stand for hits; 0 = inactive; - = not tested or not shown. Rows were chosen to be rich in hits. Some 5.1% of all compounds tested hit in one or more screens of this group.

SMILES	STAT3 blocker	STAT1 inh	NF-kB neuron act	STAT1 act	APP 5'UTR act	STAT3 act
O=C(Nc1ncc(Cc2cccc(Cl)c2Cl)s1)C1CCCO1 (configuration not stated)	0	0	0	144	0	0
CN1C=CC(=C2C(=O)c3ccccc3C2=O)C=C1	0	0	3.59	0	0	0
O=c1sc2ccccc2n1CCOc1ccccc1	0	0	0	142	0	0
C(=C\c1ccccc1)/C=N/Nc1nc2ccccc2[nH]1	0	0	4.5	148	137	0
COc1ccccc1Oc1ccc(N/C=C/C(=O)c2ccc(C)o2)cc1	0	0	0	132.1	0	0
COc1ccc(NC(=O)c2cc(-c3ccco3)on2)cc1	0	0	0	149	0	0
Cc1ccc2[nH]cc(C(=O)NCc3cccs3)c(=O)c2c1	0	0	0	0	0	0
c1ccc(-c2nnc(-c3ccccn3)nc2NC2CCCCC2)cc1	0	0	0	0	0	0
O=C(/C=C/c1ccccc1)N1CCN(CCN2C(=O)c3cccc4cccc(c34)C2=O)CC1	0	0	0	0	0	0
CN(C)Cc1c(-c2ccc(Cl)cc2)nc2ccccn12	0	0	0	140.6	0	0
CCOC(=O)c1nc2ccccc2nc1C	0	0	0	0	0	0
Oc1ccc(NC(=S)N=Nc2c(O)[nH]c3ccccc23)cc1	0	0	0	145	0	0
Oc1cccc2ccc[n+](CC(O)Cn3c4ccccc4c4ccccc43)c12 (configuration not stated)	0	0	0	0	0	0
O=C(Nc1ccccc1)OCCCc1ccccc1	0	0	0	139.8	0	0
COc1cc(-c2nc3ccccn3c2/N=C/c2cc(OC)c(OC)c(OC)c2)ccc1O	0	0	-	0	0	0
Cc1c(F)cccc1NS(=O)(=O)c1ccc(OCCNS(C)(=O)=O)cc1	0	0	0	0	0	0
COC(=O)c1cccc(COC(=O)c2cccnc2SC)c1	0	0	3.5	0	0	0
Cc1ccc(C(=O)Nc2ccc(Br)c(C(F)(F)F)c2)cc1	0	0	0	143	0	0
CC(Cc1ccccc1)NC(=O)c1ccc([N+](=O)[O-])cc1 (configuration not stated)	0	0	0	143	0	0
COc1ccc(Oc2cc(C)c3ccccc3n2)cc1	0	0	0	0	0	0
Clc1ccc(CSc2nc3ccncc3[nH]2)cc1	81.4	52.0	7.47	0	147.2	0
CC[n+]1c(C)n(-c2ccccc2)c2ccc(C(=O)OC)cc21	0	0	0	0	0	0
C(=C\c1nc(-c2ccncc2)no1)/c1ccccc1	0	0	-	150	0	0
Oc1c(Br)cc(Br)cc1/C=N/c1nc2c(s1)CCCC2	0	0	0	0	0	0
COc1cccc(-c2ncc3ccccn23)c1	0	0	0	135	0	0
SMILES	STAT3 blocker	STAT1 inh	NF-kB neuron act	STAT1 act	APP 5'UTR act	STAT3 act
O=C(COC(=O)c1cc(S(=O)(=O)N2CCCCC2)ccc1N1CCOCC1)NC1CCS(=O)(=O)C1 (configuration not stated)	0	0	0	0	0	0
Cc1cc(C)c(NC(=O)c2ccccc2C(=O)c2ccccc2)c(C)c1	0	0	0	0	0	0
CNC(=O)c1cc2c(s1)-c1ccccc1CC2	0	0	0	144.0	0	0
Clc1ccc(OCCSc2ncccn2)cc1	0	0	0	131	0	0
O=C(NCc1ccco1)c1cc(-c2ccccc2)on1	0	0	4.5	131	0	0
COc1ccc(OCCSc2nnnn2C2CCCCC2)cc1	0	0	0	0	0	0
Cc1n[nH]c(C)c1CCN(C)Cc1cn(C)nc1-c1ccccc1F	0	0	0	0	0	0
Cc1ccc(N2C(=O)c3cccc4c(C(=O)O)ccc(c34)C2=O)cc1	0	0	0	0	0	0
Cc1ccc(Cl)c(OC(=O)Cn2cnc3c2c(=O)n(C)c(=O)n3C)c1	0	0	0	0	0	0
O=C(Nc1ncc(Cl)cc1Cl)c1c(F)cccc1Cl	0	0	0	0	0	0
Fc1ccc(Nc2ccnc(Nc3ccc(F)cc3)n2)cc1	0	0	0	137	0	0
CCOC(=O)c1sc2nc3c(cc2c1N)COC(C)(C)C3	0	0	5.9	136	0	0
Cc1sc2ncnc(NCc3ccco3)c2c1C	0	0	0	0	0	0
Cc1cc(Cl)ccc1OCC(=O)NCCOc1nc(N2CCOCC2)nc(N2CCOCC2)n1	0	0	0	0	0	0
O=C(CCN1CCN(c2ccccc2)CC1)NNC(=S)Nc1ccccc1Cl	0	0	0	0	0	0
COCC(C)NC(=O)CSc1nc(-c2ccccc2)c(-c2ccccc2)o1 (configuration not stated)	0	0	0	0	0	0
Brc1ccccc1/C=N/Nc1ccccn1	0	0	0	0	0	0
NS(=O)(=O)c1cc(C(=O)OCC(=O)NC2CC2)ccc1Cl	0	0	0	0	0	0
COc1ccc(-c2csc(NC(C)=O)n2)cc1OC	0	0	0	0	0	0
O=c1[nH]c2ccccc2nc1/C=C/c1ccc(Cl)cc1	0	0	0	133	167	0
O=C(NCc1cccnc1)C(=O)Nc1nc2ccccc2s1	0	0	0	139	0	0
O=c1c2c3c(sc2nc2n1CCCCC2)CCCC3	0	0	4.1	143	0	0
O=C1N=C(N2CCOCC2)S/C1=C1\C(=O)N(Cc2ccccc2)c2ccccc21	0	0	0	0	380.0	0
O=C(NCc1ccco1)c1cc(-c2cccs2)on1	0	0	5.2	130	0	0
N/C(=N\OC(=O)c1ccccc1)c1ccncc1	0	0	0	0	0	0
SMILES	STAT3 blocker	STAT1 inh	NF-kB neuron act	STAT1 act	APP 5'UTR act	STAT3 act
Cc1cc(C)c2[nH]c(=O)c(CN(Cc3cccs3)C(=S)NCC3CCCO3)cc2c1 (configuration not stated)	0	0	0	0	0	0
COc1cc(SC)ccc1C(=O)Nc1ccon1	0	0	0	0	0	0
COc1ccc(/C(N)=N/OC(=O)c2ccco2)cc1OC	0	0	0	148.9	0	0
CCC(C)/C(C)=N/NC(=O)c1ccc(COc2ccc(Cl)c(C)c2)cc1 (configuration not stated)	0	0	0	130	0	0
O=C(/C=C/c1cccs1)N1CCc2ccccc21	0	0	8.1	134	187	0
CCN(c1ccc(NC(=O)COC(=O)CCc2cc(OC)c(OC)c(OC)c2)cc1)C(C)C	0	0	0	0	0	0
COCCCNc1nc2nonc2nc1N(C)CC1CCCN1C (configuration not stated)	0	0	0	0	0	0
O=S(=O)(Cc1nc2ccccc2s1)c1ccccc1	0	0	0	138	0	0
Oc1cccc2ccc(/C=C/c3c(F)cccc3Cl)nc12	0	0	5.4	0	136	0

Screening data as filed in PubChem BioAssay.
